The source of these data is ChEMBL document CHEMBL4814043, “Optimization of a urea-containing series of nicotinamide phosphoribosyltransferase (NAMPT) activators” (Bioorg Med Chem Lett, 2021).

≈ marks a conversion by molar mass, not a printed value. Calls of active or inactive are those of the source.

The EC50 is the concentration giving half of the maximal effect. By Cmax is commonly meant the highest concentration seen after dosing. As a reminder, the Vd is the apparent volume that relates the amount in the body to the concentration in plasma or blood. The low end stands for little distribution into tissue, the high end for wide distribution into tissue. As a reminder, the clearance is the volume of plasma or blood freed of the substance per unit of time. Usually half-life stands for the time needed for the level to fall by half in the phase considered. Read a low half-life as rapid decline. For orientation: bioavailability means the share of a dose that reaches the circulation, judged against a reference dose that is usually intravenous. A high value points to good availability. Broadly, the AUC is the area under the concentration-time curve, a measure of exposure. Read a high AUC as high exposure. As usually defined, the inhibition is the drop in the measured response relative to a control, in per cent. Low readings indicate little suppression, high ones strong suppression. Broadly, the solubility is the concentration that dissolves in the medium under given conditions. Low readings indicate a poorly soluble substance, high ones a readily soluble substance. Broadly, the logD is the decadic logarithm of the distribution of all forms, ionised or not, between an organic phase and buffer at a given pH. High values mean a more lipophilic compound, low ones a more hydrophilic compound.

The target of data set [1] is T1, Nicotinamide phosphoribosyltransferase (Homo sapiens, UniProt P43490). The data set can be described thus: Activation of human NAMPT.
Target sequence in this assay (P43490 whole entry): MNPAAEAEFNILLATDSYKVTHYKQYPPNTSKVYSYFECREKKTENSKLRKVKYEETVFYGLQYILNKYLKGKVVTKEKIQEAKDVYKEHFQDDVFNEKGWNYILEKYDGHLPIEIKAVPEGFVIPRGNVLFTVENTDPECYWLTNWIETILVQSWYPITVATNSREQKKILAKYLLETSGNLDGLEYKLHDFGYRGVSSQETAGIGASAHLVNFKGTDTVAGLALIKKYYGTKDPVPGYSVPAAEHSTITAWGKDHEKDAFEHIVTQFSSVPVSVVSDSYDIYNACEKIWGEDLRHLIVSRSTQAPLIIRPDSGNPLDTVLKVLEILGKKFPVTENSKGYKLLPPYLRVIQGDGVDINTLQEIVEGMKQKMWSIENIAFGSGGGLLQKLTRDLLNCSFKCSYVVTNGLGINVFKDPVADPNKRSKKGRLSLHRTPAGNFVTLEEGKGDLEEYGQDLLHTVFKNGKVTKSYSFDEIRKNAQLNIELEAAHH
Data set [2] in a line: Cmax in mouse at 10 mg/kg, po. The data set is classed as ADME, organism-based. Also noted: route oral, dose 10 mg/kg. The note with it: in vivo.
Data set [3] in a line: Volume of distribution in mouse at 1 mg/kg, iv. The data set is classed as ADME, organism-based. The note with it: in vivo.
A short description of data set [4]: Plasma clearance in mouse at 1 mg/kg, iv. The data set is classed as ADME, organism-based.
A short description of data set [5]: Half life in mouse at 10 mg/kg, po. The data set is classed as ADME, organism-based. The note with it: in vivo.
A short description of data set [6]: Oral bioavailability in mouse at 10 mg/kg. The data set is classed as ADME, organism-based. The note with it: in vivo.
Data set [7] is described as follows: AUC in mouse at 10 mg/kg, po. The data set is classed as ADME, organism-based. The arrangement: dose 10 mg/kg. The note with it: in vivo.
Data set [8] addresses T2, CYP1A2 (Homo sapiens, UniProt P05177).
T2 sequence (P05177 whole entry): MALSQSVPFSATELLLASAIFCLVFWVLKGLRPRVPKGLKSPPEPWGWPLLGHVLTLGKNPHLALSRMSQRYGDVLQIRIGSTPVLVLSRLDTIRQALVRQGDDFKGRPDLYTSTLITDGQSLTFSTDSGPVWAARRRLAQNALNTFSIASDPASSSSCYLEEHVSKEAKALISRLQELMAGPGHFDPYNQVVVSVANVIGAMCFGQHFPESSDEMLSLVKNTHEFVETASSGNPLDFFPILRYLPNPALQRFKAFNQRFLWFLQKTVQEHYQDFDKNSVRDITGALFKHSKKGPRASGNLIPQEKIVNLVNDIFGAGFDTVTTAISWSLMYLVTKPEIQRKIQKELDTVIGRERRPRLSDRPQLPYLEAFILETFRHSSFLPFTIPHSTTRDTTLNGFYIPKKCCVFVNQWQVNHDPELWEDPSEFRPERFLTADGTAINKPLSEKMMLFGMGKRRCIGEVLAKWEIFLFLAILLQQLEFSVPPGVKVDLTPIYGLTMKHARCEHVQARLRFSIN
The data set can be described thus: Inhibition of CYP1A2 (unknown origin) at 10 uM measured after 10 mins. The data set is classed as ADME. The gist of the method:
(§1)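 Each CYP isoform (1A2, 2C9, 2D6, 3A4) reacted with compound at 10 µM for 10 min; value reported as percent inhibition.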

The nature of data set [9]: Solubility of compound at pH 1.2. The data set is classed as physicochemical. The note with it: buffer.
Data set [10] addresses T1, Nicotinamide phosphoribosyltransferase. Kind of data set: Activation of NAMPT in human A549 cells assessed as increase in NAD+ level at 10 uM incubated for 4 hrs by LC-MS/MS analysis. The data set is classed as cell-based. The note with it: filed as activator. The gist of the method: (§2)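 A549 cells exposed to 10 µM compound or DMSO vehicle for 4 hr, then harvested; NMN and NAD+ quantified by LC-MS/MS and normalized to cell protein; significance vs. vehicle control by P value.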
Target sequence in this assay (P43490 whole entry, looked up): as the sequence (P43490 whole entry) above

For data set [11] the target is unchanged. Kind of data set: Activation of NAMPT in human A549 cells assessed as increase in NMN level at 10 uM incubated for 4 hrs by LC-MS/MS analysis. The note with it: filed as activator. The data set is classed as cell-based. The gist of the method:
as §2
Target sequence in this assay (P43490 whole entry, looked up): as the sequence (P43490 whole entry) above

Data set [12] is described as follows: Metabolic stability in mouse liver microsomes assessed as parent compound remaining at 1 uM measured after 30 mins. The data set is classed as ADME, Microsome. The note with it: read-out: Stabilty. The gist of the method: (§3)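 Compound at 1 µM incubated with human or mouse microsomes for 30 min; read-out is percent parent remaining.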
Data set [13] in a line: Solubility of compound at pH 6.8. The data set is classed as physicochemical. The note with it: buffer.
The nature of data set [14]: Metabolic stability in human liver microsomes assessed as parent compound remaining at 1 uM measured after 30 mins. The data set is classed as ADME, Microsome. The note with it: read-out: Stabilty. The gist of the method:
as §3
A general note: Liver microsomes are vesicles of endoplasmic reticulum, rich in cytochrome P450 enzymes.

A short description of data set [15]: Permeability of compound at pH 5 by PAMPA assay. The note with it: read-out: permeability. The data set is classed as ADME. In general terms: PAMPA measures passive passage across an artificial lipid membrane.
The target in data set [16] is CYP2D6 (Homo sapiens, UniProt P10635). The data set can be described thus: Inhibition of CYP2D6 (unknown origin) at 10 uM measured after 10 mins. The data set is classed as ADME. Put shortly: as §1
Sequence of CYP2D6 (P10635 whole entry): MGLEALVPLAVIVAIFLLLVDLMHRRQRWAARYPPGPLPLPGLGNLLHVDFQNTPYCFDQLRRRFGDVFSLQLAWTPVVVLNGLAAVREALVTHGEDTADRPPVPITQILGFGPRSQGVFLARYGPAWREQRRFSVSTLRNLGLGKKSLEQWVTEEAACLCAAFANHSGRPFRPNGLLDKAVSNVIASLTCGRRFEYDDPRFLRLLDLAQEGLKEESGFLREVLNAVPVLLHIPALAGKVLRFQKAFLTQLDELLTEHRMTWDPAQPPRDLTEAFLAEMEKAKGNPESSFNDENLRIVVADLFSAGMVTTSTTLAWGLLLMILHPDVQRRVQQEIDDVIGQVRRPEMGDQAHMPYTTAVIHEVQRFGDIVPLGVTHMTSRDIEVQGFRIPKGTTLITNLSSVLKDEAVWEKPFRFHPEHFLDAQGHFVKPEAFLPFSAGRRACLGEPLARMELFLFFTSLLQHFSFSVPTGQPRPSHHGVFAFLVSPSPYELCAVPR
The target of data set [17] is CYP2C9 (Homo sapiens, UniProt P11712). The data set can be described thus: Inhibition of CYP2C9 (unknown origin) at 10 uM measured after 10 mins. The data set is classed as ADME. The gist of the method:
as §1

Data set [18] is described as follows: Permeability of compound at pH 7.4 by PAMPA assay. The data set is classed as ADME. The note with it: read-out: permeability.
Data set [19] addresses CYP3A4 (Homo sapiens, UniProt P08684). Kind of data set: Inhibition of CYP3A4 (unknown origin) at 10 uM measured after 10 mins. The data set is classed as ADME. Put shortly: as §1
A short description of data set [20]: 1-Octanol/PBS buffer distribution coefficient, log D of the compound at pH 7.4. The data set is classed as physicochemical. The gist of the method: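 Partitioning measured between 1-octanol and phosphate-buffered saline at pH 7.4.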

Sequence of CYP3A4 (P08684 whole entry): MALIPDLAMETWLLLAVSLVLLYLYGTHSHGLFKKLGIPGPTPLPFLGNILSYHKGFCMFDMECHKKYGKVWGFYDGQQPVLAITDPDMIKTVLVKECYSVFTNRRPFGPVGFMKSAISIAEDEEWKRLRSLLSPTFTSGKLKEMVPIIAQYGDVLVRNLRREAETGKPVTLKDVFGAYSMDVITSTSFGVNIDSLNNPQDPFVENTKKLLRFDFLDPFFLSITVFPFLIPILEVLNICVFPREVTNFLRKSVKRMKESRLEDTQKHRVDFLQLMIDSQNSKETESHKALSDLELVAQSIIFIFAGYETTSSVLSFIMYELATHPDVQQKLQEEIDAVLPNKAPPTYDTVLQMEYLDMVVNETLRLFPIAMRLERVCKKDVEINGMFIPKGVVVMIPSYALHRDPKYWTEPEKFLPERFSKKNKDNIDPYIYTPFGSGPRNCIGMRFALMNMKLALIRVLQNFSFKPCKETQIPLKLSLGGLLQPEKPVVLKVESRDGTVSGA
Sequence of CYP2C9 (P11712 whole entry): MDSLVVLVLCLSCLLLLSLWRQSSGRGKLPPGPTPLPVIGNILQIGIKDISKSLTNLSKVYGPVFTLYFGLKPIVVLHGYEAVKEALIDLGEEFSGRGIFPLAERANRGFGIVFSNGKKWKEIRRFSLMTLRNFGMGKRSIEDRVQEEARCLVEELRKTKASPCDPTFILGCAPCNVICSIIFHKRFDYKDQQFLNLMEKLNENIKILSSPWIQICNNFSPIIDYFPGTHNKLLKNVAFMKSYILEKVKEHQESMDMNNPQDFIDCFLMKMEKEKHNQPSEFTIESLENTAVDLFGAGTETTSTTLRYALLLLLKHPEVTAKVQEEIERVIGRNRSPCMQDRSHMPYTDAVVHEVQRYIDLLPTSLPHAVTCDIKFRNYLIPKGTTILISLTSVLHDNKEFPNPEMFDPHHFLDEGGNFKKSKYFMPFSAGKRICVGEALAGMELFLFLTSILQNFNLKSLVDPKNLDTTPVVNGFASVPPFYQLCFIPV

For the compound `CCOC(=O)c1ccc(NC(=S)NCc2ccncc2)cc1`, the EC50 in data set [1] was determined as 9770 nM.

Regarding `CN(C)S(=O)(=O)c1ccc(NC(=O)NCc2ccncc2)cc1`, in [1], the EC50 was 3110 nM.

In the case of `CCOC(=O)c1ccc(NC(=O)NCc2cc[nH]n2)cc1`, a half-maximal response in data set [1] (EC50) required 69000 nM.

Consider `CCOC(=O)c1ccc(NC(=O)NC(C)c2ccncc2)cc1` (stereo not given), for which the midpoint of the response in data set [1], the EC50, lay at 2280 nM.

Compound `O=C(NCc1cnco1)Nc1ccc(S(=O)(=O)c2ccccc2)cc1` had a 50% effective concentration (EC50) in [1] of 77 nM.

Take `CCOC(=O)c1ccc(NC(=O)NCc2cn[nH]c2)cc1`: a half-maximal effect in [1] (EC50) was put at 1850 nM.

The compound `CCOC(=O)c1ccc(NC(=O)OCc2ccncc2)cc1` returned an EC50 in data set [1] of 10800 nM.

`CCOC(=O)c1ccc(NC(=O)NCc2ccnnc2)cc1`: the half-maximal effective concentration (EC50) in data set [1] is over 100000 nM.

`O=C(NCc1ccncc1)Nc1ccc(S(=O)(=O)c2ccc(Cl)cc2)cc1` had an EC50 in data set [1] of 126 nM.

In turn, `O=C(NCc1ccncc1)Nc1ccc(S(=O)(=O)N2CC3CCC(C2)O3)cc1` yielded an EC50 in data set [1] of 279 nM.

Regarding `CCOC(=O)c1ccc(NC(=O)NCc2cocn2)cc1`, the midpoint of the response in data set [1], the EC50, lay at 27600 nM.

In turn, `O=C(NCc1ccncc1)Nc1ccc(S(=O)(=O)N2CCc3ccccc3C2)cc1` gave a maximum concentration (Cmax) in [2] of 7860 ng/mL. The compound further returned a distribution volume (Vd) in data set [3] of 0.6 L/kg. In data set [1], this compound had an EC50 of 142 nM. Besides, in data set [4], the clearance was found to be 20 mL/min/kg. The same compound had a half-life in data set [5] of 1 h. The compound further came in with a bioavailability in data set [6] of 47%. In addition, the AUC in data set [7] is 4270 ng·h/mL.

`CCOC(=O)c1ccc(NC(=O)NCc2ccccc2)cc1` showed an EC50 in data set [1] of 1370 nM.

Compound `CCOC(=O)c1ccc(N/C(=N\C#N)NCc2ccncc2)cc1` registered an EC50 in [1] of 41400 nM.

In data set [1], `CN(C1CCCC1)S(=O)(=O)c1ccc(NC(=O)NCc2ccncc2)cc1` displayed a half-maximal effective concentration (EC50) of 123 nM.

The compound `CCOC(=O)c1ccc(NC(=O)NCc2ccncn2)cc1` had an EC50 in data set [1] of 13600 nM.

`O=C(NCc1cnco1)Nc1ccc(S(=O)(=O)c2cccc(OC(F)(F)F)c2)cc1` had a maximum concentration (Cmax) in [2] of 15300 ng/mL. In addition, in data set [3], the Vd turned out to be 0.58 L/kg. The same compound had a clearance in data set [4] of 4 mL/min/kg. In addition, the half-life in data set [5] was 2.3 h. The bioavailability in data set [6] was over 100%. The AUC in data set [7] turned out to be 45200 ng·h/mL.

`CCOC(=O)c1ccc(N(C)C(=O)NCc2ccncc2)cc1` yielded an EC50 in data set [1] of over 100000 nM.

As to `CCOC(=O)c1ccc(NC(=O)CCc2ccncc2)cc1`, a half-maximal response in [1] (EC50) required 15900 nM.

Turning to `O=C(NCc1cn[nH]c1)Nc1ccc(S(=O)(=O)c2ccccc2)cc1`, the Cmax in data set [2] is 2230 ng/mL. Further, the Vd in data set [3] was 1.12 L/kg. Further, a half-maximal response in data set [1] (EC50) required 28 nM. This compound showed a clearance in data set [4] of 8 mL/min/kg. Further, in data set [5], the half-life is 2.5 h. Further, the bioavailability in data set [6] is 45%. Also, the exposure (AUC) in data set [7] stood at 9340 ng·h/mL.

In data set [1], `CNS(=O)(=O)c1ccc(NC(=O)NCc2ccncc2)cc1` displayed a 50% effective concentration (EC50) of 3230 nM.

In data set [1], `CCOC(=O)c1ccc(CC(=O)NCc2ccncc2)cc1` showed an EC50 of over 100000 nM.

On to `O=C(NCc1ccncc1)Nc1ccc(S(=O)(=O)Nc2ccccc2)cc1`, for which the concentration giving a half-maximal response (EC50) in [1] stood at 410 nM.

`O=C(NCc1ccncc1)Nc1ccc(S(=O)(=O)NCc2ccccc2)cc1` came in with a half-maximal effective concentration (EC50) in [1] of 102 nM.

Compound `CCOC(=O)c1ccc(NC(=O)NCc2c[nH]nn2)cc1` showed an EC50 in data set [1] of 7750 nM.

`O=C(NCc1cn[nH]c1)Nc1ccc(S(=O)(=O)c2ccc(Cl)cc2)cc1`: the inhibition at 10 min, 10 µM in data set [8] stood at 65%; in data set [16] it was 95%; in data set [17], 96%; in data set [19] it was 0%. This compound also displayed a Cmax in data set [2] of 9550 ng/mL. In addition, the results for the solubility in [9] and in [13] were 110 µg/mL (≈ 281 µM) and 8.5 µg/mL (≈ 21.7 µM), respectively. Further, the result in data set [10] and in data set [11] was Active. The remaining at 0.5 h, 1 µM in data set [12] stood at 18%; in data set [14] it was 87%. In addition, the Vd in [3] was determined as 0.61 L/kg. In [1], the midpoint of the response, the EC50, lay at 23 nM. The Papp is under 0.01 ×10⁻⁶ cm/s in [15] and 0.04 ×10⁻⁶ cm/s in data set [18]. Also, the clearance in data set [4] came out at 3 mL/min/kg. In addition, the half-life in data set [5] was 3.2 h. For the same compound, the bioavailability in data set [6] stood at 80%. In addition, in data set [7], the AUC was 54500 ng·h/mL. Besides, the log distribution coefficient (logD) in [20] came out at 3.1.

In data set [2], `CN(Cc1ccccc1)S(=O)(=O)c1ccc(NC(=O)NCc2ccncc2)cc1` gave a Cmax of 4950 ng/mL. The compound further displayed a Vd in data set [3] of 1.37 L/kg. Further, the clearance in data set [4] was 43 mL/min/kg. Moreover, in data set [5], the half-life is 0.6 h. Moreover, the bioavailability in [6] was over 100%. In addition, in data set [7], the area under the curve (AUC) turned out to be 4510 ng·h/mL.

In the case of `CCOC(=O)c1ccc(NC(=O)N(C)Cc2ccncc2)cc1`, the 50% effective concentration (EC50) in data set [1] was over 100000 nM.

Take `O=C(NCc1ccncc1)Nc1ccc(S(=O)(=O)c2ccccc2)cc1`: the 50% effective concentration (EC50) in data set [1] was found to be 85 nM.
